pIC50: −log10 of the molar value.
Legend:
Protease = Protease (Human immunodeficiency virus 1, UniProt Q9YQ12); assay: Inhibition of HIV1 protease
Method in brief: (§1)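 HIV-1 protease inhibition was measured with a commercial HIV protease assay kit, which supplied both the enzyme and the reagents. Acetyl pepstatin from the same kit served as the positive control. The assay was run and percent inhibition calculated by a previously published procedure. Fractions were tested at 100 µg/mL.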

[1] = biological target: Protease (Human immunodeficiency virus 1) (UniProt Q9YQ12); assay: Inhibition of HIV1 protease at 100 ug/ml; method in brief: as §1
Chain of Protease (Human immunodeficiency virus 1) (Q9YQ12 as listed by the source): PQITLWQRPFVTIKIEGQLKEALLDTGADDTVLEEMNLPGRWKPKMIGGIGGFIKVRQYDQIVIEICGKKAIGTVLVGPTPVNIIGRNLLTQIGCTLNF

Chain of Protease (Q9YQ12 whole entry): as the sequence (Q9YQ12 as listed by the source) above

Row | Structure (SMILES) | pIC50 (Protease) | inhibition [1] [%]
1 | C=C(CC[C@@H](C)[C@H]1CC[C@@]2(C)[C@@H]3CC[C@H]4C(C)(C)[C@@H](O)CC[C@@]45C[C@@]35CC[C@]12C)C(C)C | < 3.64 | 19
2 | CC(C)=CCC[C@H](C(=O)O)[C@@H]1CC[C@]2(C)C3=CC[C@@H]4[C@](C)(CC[C@@H](O)[C@]4(C)CO)[C@H]3CC[C@@]12C | < 3.67 | 26
3 | CC(C)=CCC[C@H](C(=O)O)[C@@H]1CC[C@]2(C)C3=CC[C@@H]4[C@](C)(CCC(=O)[C@]4(C)CO)[C@H]3CC[C@@]12C [XANTHOCERASIC ACID] | < 3.67 | 14
4 | CC1(C)CC[C@]2(C(=O)O)CC[C@]3(C)C(=CC[C@@H]4[C@@]5(C)CC[C@H](O)C(C)(C)[C@@H]5CC[C@]43C)[C@@H]2C1 [OLEANOLIC_ACID] | 4.66 | 96
5 | CC(C)=CCC[C@H](C(=O)O)[C@@H]1CC[C@]2(C)C3=CC[C@@H]4[C@](C)(CC[C@H](O)[C@]4(C)CO)[C@H]3CC[C@@]12C | 3.67 | 53
6 | CC(C)=CCC[C@H](C(=O)O)[C@@H]1CC[C@]2(C)C3=CC[C@H]4C(C)(C)[C@@H](O)CC[C@]4(C)[C@H]3CC[C@@]12C | 3.66 | 50
7 | Oc1cc(O)c2c(c1)O[C@@]1(c3ccc(O)c(O)c3)Oc3cc(O)c4c(c3[C@@H]2[C@H]1O)O[C@H](c1ccc(O)c(O)c1)[C@H](O)C4 [PROANTHOCYANIDIN A2] | < 3.76 | -2
8 | CC(C)=CCC[C@H](C(=O)O)[C@@H]1CC[C@]2(C)C3=CC[C@H]4C(C)(C)C(=O)CC[C@]4(C)[C@H]3CC[C@@]12C | 4.36 | 90
9 | Oc1cc(O)c2c(c1)O[C@@]1(c3cc(O)c(O)c(O)c3)Oc3cc(O)c4c(c3[C@@H]2[C@H]1O)O[C@H](c1ccc(O)c(O)c1)[C@H](O)C4 | 3.93 | 89
10 | CC(=O)OC[C@@]1(C)C(=O)CC[C@@]2(C)[C@H]1CC=C1[C@@H]2CC[C@@]2(C)[C@H]([C@H](CCC=C(C)C)C(=O)O)CC[C@]12C | < 3.71 | 26
11 | CC(=O)N[C@H](C(=O)N[C@H](C(=O)N[C@@H](CC(C)C)[C@@H](O)CC(=O)N[C@@H](C)C(=O)N[C@@H](CC(C)C)[C@@H](O)CC(=O)O)C(C)C)C(C)C [ACETYLPEPSTATIN] | 6.63 | 100
